# Screens deposited in PubChem BioAssay by several laboratories.
# L major viab: Leishmania major promastigote growth inhibition. Leishmania major promastigotes, resazurin fluorescence viability. inhibition, % at 10 µM. 200,000 tested, 9% active. AID 1063; in the data active means inhibition above about 50%;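 further: promastigotes grown with compound for 44 hours at 28 °C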
# APP 5UTR inh: APP translation inhibition. AID 1285. 190,000 tested, 0.82% active. inhibition, % at 2 µM. SH-SY5Y APP 5'UTR-luciferase reporter, luminescence;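 active means inhibition above a set limit, derived from the sample mean plus 3 SD, cut at about 45% in these data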
# b-catenin transl: modulators of beta-catenin nuclear translocation; HeLa beta-catenin nuclear translocation, immunofluorescence imaging; nuclear translocation activity, % at 5 µM; 190,000 tested, 0.3% active;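 active means nuclear translocation activity above 50% at 5 µM, with a well cell count of 50 or more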;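 further: per-cell ratio of nuclear to cytoplasmic median beta-catenin stain intensity; plate controls were DMSO negative control for no effect and GSK-3 inhibitor IX positive control for full effect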
#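 Assay system: human HeLa cells, native beta-catenin; doses: 5 µM primary, 0.02–20 µM confirmation; incubation: compound treatment 24 h, 37°C, 5% CO2; technique: fluorescence imaging of beta-catenin antibody stain plus DAPI; measure: % activation, nuclear-to-cytoplasmic median beta-catenin signal ratio per cell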
# Ba/F3 V617F tox: lowers viability of Ba/F3 cells expressing EpoR and JAK2V617F | ATP luminescence | inhibition, % at 5.6 µM | 220,000 tested, 1.1% active | AID 1446;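 active means inhibition above the campaign mean plus 3 SD over all tested compounds, cut at about 24% in these data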;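 further: cytokine-independent growth of Ba/F3 cells driven by EpoR plus mutant JAK2; 0% = DMSO-treated cells and 100% = JAK inhibitor I control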
# BaF3 tox: parental Ba/F3 viability inhibition as JAK2V617F counter-screen. inhibition, % at 5.6 µM. 220,000 tested, 1.1% active. CellTiter-Glo ATP luminescence;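 active means inhibition above a per-campaign cutoff, the mean inhibition of all tested compounds plus 3 SD, cut at about 27% in these data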;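 further: 0% = DMSO wells and 100% = JAK Inhibitor I control wells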
# MT stabilizer: stabilizes microtubules in HeLa cells. HeLa tubulin immunostaining HCS, 24 h; share of cells brighter than vehicle mean+2SD. % tubulin-high responders, % at 10 µM. 200,000 tested, 0.83% active. AID 2205;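 active means plate Z-score above 3 for both tubulin-high and condensed-nucleus cell shares, with cell loss under 80%, at 10 µM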;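 further: anti alpha tubulin signal scored within the nucleus-defined area of each cell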
# * = called active by the depositor; nt = not tested or not shown. In the library only some 9.6% were active in any assay of this set; here they are far more common.
SMILES,L major viab,APP 5UTR inh,b-catenin transl,Ba/F3 V617F tox,BaF3 tox,MT stabilizer
CSc1nc2ccccc2cc1/C=C(\C#N)c1ccccc1,0,-4,1,2,2,36*
S=C(NCCc1ccccc1)N1CCN(Cc2ccccc2)CC1,58*,-6,0,-4,5,3
CN(CC(O)COc1c(F)cc(Br)cc1F)C1CCCCC1 (centres undefined),84*,3,0,10,9,3
CCOc1ccccc1NC(=O)C(=O)N/N=C/c1ccc([N+](=O)[O-])cc1,-2,12,-2,-3,0,8
Cc1ccc(N=Nc2ccc(O)c3ncccc23)cc1,100*,78*,-4,2,11,3
COc1cccc(CC2(CO)CCCN(Cc3ccc(CN4CCCCC4)s3)C2)c1 (centres undefined),77*,-4,1,3,8,5
CC(C)c1nc(NCCO)c2nnn(Cc3ccccc3)c2n1,-1,7,-1,0,4,4
C/C(=N\N=C(N)N)c1ccc(Cl)cc1Cl,43,6,0,-1,7,3
C(=N\Nc1nc(Nc2ccccc2)nc(N2CCOCC2)n1)/c1c[nH]c2ccccc12,97*,21,nt,78*,67*,8
CCN(C(=O)COC(=O)c1ccc2c(=O)n3c(nc2c1)CCC3)C1CCS(=O)(=O)C1 (centres undefined),2,-4,1,2,3,2
CC(C)c1ccccc1NC(=O)COC(=O)/C=C/c1cccc([N+](=O)[O-])c1,-6,2,0,0,4,9
O=C(OCc1ccc(Cl)cc1Cl)c1ccncc1,-4,3,0,0,1,3
O=C(NCC1CCCO1)C(c1cccs1)N(C(=O)Cn1nnc(-c2cccs2)n1)C1CCCC1 (centres undefined),0,4,-5,4,0,4
CCn1c(SCC(=O)c2cc(OC)ccc2OC)nnc1C1CC1,-2,-2,-2,-4,3,5
C=CCn1c(SCC(=O)c2[nH]c(C)c(C(=O)OCC)c2C)nc2scc(-c3ccc(OC)cc3)c2c1=O,-3,60*,1,-4,3,8
CC1CCCC(C)N1/N=C/c1ccc(C(=O)O)cc1 (centres undefined),nt,nt,0,-3,-2,nt
CC(=O)c1c(C)[nH]c(C(=O)CSc2nc3ccc(C)cc3[nH]2)c1C,92*,10,9,1,8,2
CCC(C)(C)NC(=O)C(c1ccc(C)o1)N(Cc1cccs1)C(=O)Cn1nnc2ccccc21 (centres undefined),36,-8,1,4,10,3
N#C/C(C(=O)NCCc1ccccc1)=C1/N=C(NC(=O)c2cccs2)c2ccccc21,-3,-4,49,4,10,12*
CC(=C/c1ccco1)/C=N/NC(=O)c1nnn(-c2nonc2N)c1CN(C)C,-2,10,-2,-3,3,3
Cc1cccn2c(=O)c(/C=C(\C#N)S(=O)(=O)c3ccccc3)c(Oc3ccc(Cl)cc3)nc12,47,-11,-1,0,4,3
Cc1[nH]c2ccccc2c1C(c1ccncc1)N1CCCCC1 (centres undefined),41,-20,-3,-2,2,2
Cc1ccc(N(CC(=O)NC(C)(C)C)C(=O)CNC(=O)c2cccs2)cc1C,0,-3,-3,-3,7,1
Cc1c(NC(=O)C(C)OC(=O)c2cccs2)c(=O)n(-c2ccccc2)n1C (centres undefined),-4,-26,-2,4,10,3
Cn1c(-c2ccc3c(c2)OCO3)cnc1NCc1ccccc1Cl,96*,-60,1,0,0,6
SMILES,L major viab,APP 5UTR inh,b-catenin transl,Ba/F3 V617F tox,BaF3 tox,MT stabilizer
O=C(c1ccco1)N1CCN(C(c2cccs2)c2nnnn2C2CCCC2)CC1 (centres undefined),40,-9,0,0,-4,4
COC(=O)[C@H](CC(C)C)NC(=O)NC1CCCCC1C (some centres undefined),0,-13,-2,3,6,5
CNC(=S)N(Cc1cccs1)Cc1cc2cc(OC)ccc2[nH]c1=O,1,22,1,-4,-4,5
CCC(=O)Nc1c(C)nn(-c2ccc(C)c(C)c2)c1C,-5,1,3,-4,-4,4
N=C1c2ccccc2CN1NC(=O)CC12CC3CC(CC(C3)C1)C2,8,6,-3,-5,-1,4
O=C1/C(=C/c2cccc([N+](=O)[O-])c2)CCc2ccccc21,95*,-8,-1,5,5,3
O=C1CN(C(=O)c2cc([N+](=O)[O-])ccc2Cl)C(c2ccc(F)cc2)c2cc(F)ccc2N1 (centres undefined),79*,-4,-3,2,8,2
Cc1cccc(NC(=O)c2ccc(-n3ccnc3)nc2)c1,11,-12,-2,-3,1,2
O=C(Nc1ccc(Cl)cc1)N(CCCN1CCOCC1)Cc1cccs1,8,2,nt,0,5,2
CC1CN(CCOc2ccccc2-c2ccccc2)CC(C)O1 (centres undefined),7,0,4,0,5,3
O=C(O)c1ccc(N/N=C/c2ccc(-c3ccccc3Cl)o2)cc1,nt,nt,7,9,3,nt
CCCOc1ccc(CCC(=O)N/N=C/c2ccc([N+](=O)[O-])o2)cc1,nt,nt,-3,-1,2,nt
CCCCN(C(=O)c1cccc2c(=O)c(C)c(-c3ccccc3)oc12)c1ccccc1,73*,-18,1,-3,2,2
N#CCC(=O)N/N=C/c1ccc(OCC(=O)Nc2ccc(F)cc2)cc1,2,-2,2,1,8,1
S=c1[nH]c2ccccc2o1,-3,2,1,5,10,2
O=C(Cc1ccccc1)N1CCN=C1SCc1ccc([N+](=O)[O-])cc1,93*,2,-3,0,8,5
CCOC(=O)c1cnc2c(-c3ccc(F)cc3)cnn2c1C(F)(F)F,97*,-17,1,-3,-1,2
CCc1[nH]nc2c1C(c1ccc(C)o1)C(C#N)=C(N)O2 (centres undefined),15,-5,0,2,8,2
C=CCc1ccccc1OCC(O)CN1CCN(c2ccccc2OC)CC1 (centres undefined),27,5,-4,13,3,4
O=C(CS(=O)(=O)c1ccccc1)Nc1ccc(N2CCOCC2)cc1,-6,3,1,5,7,3
Cc1ccc(NC(=O)c2cnn(C)c2)cc1[N+](=O)[O-],5,4,-2,4,5,2
S=C(NCCc1ccccc1)Nc1cccc2cnccc12,-7,-6,0,17,42*,4
O=C(Cc1ccc(F)cc1)N/N=C/c1ccncc1,-7,22,-1,3,6,4
Cc1cccc(Nc2nc3c(S(=O)(=O)c4ccccc4)nnn3c3ccccc23)c1,50*,16,-7,0,3,4
Cc1onc(-c2ccccc2)c1C(=O)Nc1ccccc1N1CCOCC1,69*,-9,-1,1,6,2
COc1ccc(CNC(=S)Nc2ccc(OC)cc2)cc1,52*,0,-1,-4,0,2
